ChEMBL document CHEMBL1132958, “Design of monocyclic (1-3) and dicyclic (1-3/4-10) gonadotropin releasing hormone (GnRH) antagonists” (J Med Chem, 2000)
Each block holds one molecule with its values, some of them ahead of it. Active and inactive are the calls of the source. The rule behind the calls is not given here.

Assays:
[1] = system: Rattus norvegicus; assay: Evaluated for number of rats ovulating in an in vivo anti-ovulatory assay at dose(50 microg); 0/6; format: functional, organism-based
[2] = system: Rattus norvegicus; assay: Evaluated for number of rats ovulating in an in vivo anti-ovulatory assay at dose(25 microg); 3/4; format: functional, organism-based
[3] = system: Rattus norvegicus; assay: Evaluated for number of rats ovulating in an in vivo anti-ovulatory assay at dose (25 microg); 5/6; format: functional, organism-based
[4] = system: Rattus norvegicus; assay: Evaluated for number of rats ovulating in an in vivo anti-ovulatory assay at dose (100 microg); 6/11; format: functional, organism-based
[5] = system: Rattus norvegicus; assay: Evaluated for number of rats ovulating in an in vivo anti-ovulatory assay at dose(100 microg); 0/5; format: functional, organism-based
[6] = system: Rattus norvegicus; assay: Evaluated for number of rats ovulating in an in vivo anti-ovulatory assay at dose(50 microg); 1/4; format: functional, organism-based
[7] = system: Rattus norvegicus; assay: Evaluated for number of rats ovulating in an in vivo anti-ovulatory assay at dose (500 microg); 7/8; format: functional, organism-based
[8] = system: Rattus norvegicus; assay: Evaluated for number of rats ovulating in an in vivo anti-ovulatory assay at dose (500 microg); 8/8; format: functional, organism-based
[9] = system: Rattus norvegicus; assay: Evaluated for number of rats ovulating in an in vivo anti-ovulatory assay at dose (25 microg); 0/6; format: functional, organism-based
[10] = system: Rattus norvegicus; assay: Evaluated for number of rats ovulating in an in vivo anti-ovulatory assay at dose (10 microg); 10/10; format: functional, organism-based
[11] = system: Rattus norvegicus; assay: Evaluated for number of rats ovulating in an in vivo anti-ovulatory assay at dose (100 microg); 2/9; format: functional, organism-based
[12] = system: Rattus norvegicus; assay: Evaluated for number of rats ovulating in an in vivo anti-ovulatory assay at dose (250 microg); 0/6; format: functional, organism-based
[13] = system: Rattus norvegicus; assay: Evaluated for number of rats ovulating in an in vivo anti-ovulatory assay at dose (250 microg); 5/9; format: functional, organism-based
[14] = system: Rattus norvegicus; assay: Evaluated for number of rats ovulating in an in vivo anti-ovulatory assay at dose (500 microg); 4/8; format: functional, organism-based
[15] = target: T1, Gonadotropin-releasing hormone receptor (Rattus norvegicus, UniProt P30969); assay: Competitive radioligand binding assay for rat Gonadotropin-releasing hormone receptor cells stably transfected in human HEK293
T1 sequence (P30969 whole entry): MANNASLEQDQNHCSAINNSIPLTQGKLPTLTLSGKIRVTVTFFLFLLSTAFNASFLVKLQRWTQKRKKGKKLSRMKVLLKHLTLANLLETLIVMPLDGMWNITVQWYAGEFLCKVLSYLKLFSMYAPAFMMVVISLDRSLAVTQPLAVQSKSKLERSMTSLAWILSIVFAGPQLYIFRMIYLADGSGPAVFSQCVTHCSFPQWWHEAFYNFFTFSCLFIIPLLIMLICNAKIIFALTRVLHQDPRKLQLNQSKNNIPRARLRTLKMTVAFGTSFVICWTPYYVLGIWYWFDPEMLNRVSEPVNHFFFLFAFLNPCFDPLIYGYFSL
Procedure, shortened: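 Membranes from HEK-293 cells stably expressing rat GnRH receptor (5% sucrose homogenate; nuclei removed at 3000g, membranes pelleted at 20000g, 4 °C), 7 µg protein in 10 mM Hepes pH 7.5, 150 mM NaCl, 0.1% BSA. Competitor at varying concentrations vs des-Gly10-[125I-Tyr5,DAla6,NMeLeu7,Pro9-NHEt]GnRH (~100 000 cpm), 90 min; PEI-coated GF/C filtration, PBS wash, γ counting. Ki by nonlinear least-squares fit; ≥3 independent experiments, mean ± SEM.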

[16] = system: Rattus norvegicus; assay: Evaluated for number of rats ovulating in an in vivo anti-ovulatory assay at dose (1000 microg); 3/8; format: functional, organism-based
[17] = system: Rattus norvegicus; assay: Evaluated for number of rats ovulating in an in vivo anti-ovulatory assay at dose(1000 microg); 7/8; format: functional, organism-based

SMILES: CC(=O)N[C@H]1CC(=O)NCCC(=O)N[C@@H](C(=O)N[C@@H](CO)C(=O)N[C@@H](Cc2ccc(O)cc2)C(=O)N[C@H](Cc2ccc3ccccc3c2)C(=O)N[C@H](CC(C)C)C(=O)N[C@@H](CCCN=C(N)N)C(=O)N2CCC[C@H]2C(=O)N[C@H](C)C(N)=O)CNC(=O)[C@@H](Cc2ccc(Cl)cc2)NC1=O
Activity [1]: Active | Activity [2]: inactive

SMILES: CC(=O)N[C@H]1CC(=O)NCCCC(=O)N[C@@H](C(=O)N[C@@H](CO)C(=O)N[C@@H](Cc2ccc(O)cc2)C(=O)N[C@H](Cc2ccc3ccccc3c2)C(=O)N[C@H](CC(C)C)C(=O)N[C@@H](CCCN=C(N)N)C(=O)N2CCC[C@H]2C(=O)N[C@H](C)C(N)=O)CNC(=O)[C@@H](Cc2ccc(Cl)cc2)NC1=O
Activity [3]: inactive | Activity [4]: Weak activity

SMILES: CC(=O)N[C@H]1CCC(=O)N[C@@H](C(=O)N[C@@H](CO)C(=O)N[C@@H](Cc2ccc(O)cc2)C(=O)N[C@H](Cc2ccc3ccccc3c2)C(=O)N[C@H](CC(C)C)C(=O)N[C@@H](CCCN=C(N)N)C(=O)N2CCC[C@H]2C(=O)N[C@H](C)C(N)=O)CCCCNC(=O)[C@@H](Cc2ccc(Cl)cc2)NC1=O
Activity [5]: Active | Activity [6]: Active

SMILES: CC(=O)N[C@H]1CC(=O)N[C@@H](C)C(=O)N[C@@H](C(=O)N[C@@H](CO)C(=O)N[C@@H](Cc2ccc(O)cc2)C(=O)N[C@H](CCCN=C(N)N)C(=O)N[C@H](CC(C)C)C(=O)N[C@@H](CCCN=C(N)N)C(=O)N2CCC[C@H]2C(=O)N[C@H](C)C(N)=O)CCCNC(=O)[C@@H](Cc2ccc(Cl)cc2)NC1=O
Activity [7]: inactive

SMILES: CC(=O)N[C@H]1CCC(=O)N[C@@H](C(=O)N[C@@H](CO)C(=O)N[C@@H](Cc2ccc(O)cc2)C(=O)N[C@H](CCCN=C(N)N)C(=O)N[C@H](CC(C)C)C(=O)N[C@@H](CCCN=C(N)N)C(=O)N2CCC[C@H]2C(=O)N[C@H](C)C(N)=O)CCCCNC(=O)[C@@H](Cc2ccc(Cl)cc2)NC1=O
Activity [8]: inactive

SMILES: CC(=O)N[C@H]1CC(=O)NCC(=O)N[C@@H](C(=O)N[C@@H](CO)C(=O)N[C@@H](Cc2ccc(O)cc2)C(=O)N[C@H](Cc2ccc3ccccc3c2)C(=O)N[C@H](CC(C)C)C(=O)N[C@@H](CCCN=C(N)N)C(=O)N2CCC[C@H]2C(=O)N[C@H](C)C(N)=O)CCCNC(=O)[C@@H](Cc2ccc(Cl)cc2)NC1=O
Activity [9]: Active | Activity [10]: inactive

SMILES: CC(=O)N[C@H]1CC(=O)N[C@@H](C)C(=O)N[C@@H](C(=O)N[C@@H](CO)C(=O)N[C@@H](Cc2ccc(O)cc2)C(=O)N[C@H](Cc2ccc3ccccc3c2)C(=O)N[C@H](CC(C)C)C(=O)N[C@@H](CCCN=C(N)N)C(=O)N2CCC[C@H]2C(=O)N[C@H](C)C(N)=O)CCCNC(=O)[C@@H](Cc2ccc(Cl)cc2)NC1=O
Activity [11]: Weak activity | Activity [12]: Active

SMILES: CC(=O)N[C@H]1CC(=O)N[C@H](C)C(=O)N[C@@H](C(=O)N[C@@H](CO)C(=O)N[C@@H](Cc2ccc(O)cc2)C(=O)N[C@H](Cc2ccc3ccccc3c2)C(=O)N[C@H](CC(C)C)C(=O)N[C@@H](CCCN=C(N)N)C(=O)N2CCC[C@H]2C(=O)N[C@H](C)C(N)=O)CCCNC(=O)[C@@H](Cc2ccc(Cl)cc2)NC1=O
Activity [13]: Weak activity | Activity [14]: Weak activity

Ki [15]: 140 pM
SMILES: CC(=O)N[C@@H]1CC(=O)NCC(=O)NCCCC[C@H](C(=O)N[C@@H](CO)C(=O)N[C@@H](Cc2ccc(O)cc2)C(=O)N[C@H](Cc2ccc3ccccc3c2)C(=O)N[C@@H](CC(C)C)C(=O)N[C@@H](CCCN=C(N)N)C(=O)N2CCC[C@H]2C(=O)N[C@H](C)C(N)=O)NC(=O)[C@@H](Cc2ccc(Cl)cc2)NC1=O

Ki [15]: 5200 pM
SMILES: CC(=O)N[C@@H]1CCC(=O)NCCC[C@H](C(=O)N[C@@H](CO)C(=O)N[C@@H](Cc2ccc(O)cc2)C(=O)N[C@H](Cc2ccc3ccccc3c2)C(=O)N[C@@H](CC(C)C)C(=O)N[C@@H](CCCN=C(N)N)C(=O)N2CCC[C@H]2C(=O)N[C@H](C)C(N)=O)NC(=O)[C@@H](Cc2ccc(Cl)cc2)NC1=O

Ki [15]: 310 pM
SMILES: CC(=O)N[C@@H]1CCC(=O)NCC[C@H](C(=O)N[C@@H](CO)C(=O)N[C@@H](Cc2ccc(O)cc2)C(=O)N[C@H](Cc2ccc3ccccc3c2)C(=O)N[C@@H](CC(C)C)C(=O)N[C@@H](CCCN=C(N)N)C(=O)N2CCC[C@H]2C(=O)N[C@H](C)C(N)=O)NC(=O)[C@@H](Cc2ccc(Cl)cc2)NC1=O

Ki [15]: 2200 pM
SMILES: CC(=O)NC1CCCNC(=O)CCNC(=O)C[C@@H](C(=O)N[C@@H](CO)C(=O)N[C@@H](Cc2ccc(O)cc2)C(=O)N[C@H](Cc2ccc3ccccc3c2)C(=O)N[C@H](CC(C)C)C(=O)NC(CCCN=C(N)N)C(=O)N2CCC[C@H]2C(=O)N[C@H](C)C(N)=O)NC(=O)[C@@H](Cc2ccc(Cl)cc2)NC1=O (stereo in doubt)
Activity [16]: Weak activity

SMILES: CC(=O)N[C@H]1CC(=O)N[C@H](C(=O)N[C@@H](CO)C(=O)N[C@@H](Cc2ccc(O)cc2)C(=O)N[C@H](Cc2ccc3ccccc3c2)C(=O)N[C@H](CC(C)C)C(=O)N[C@@H](CCCN=C(N)N)C(=O)N2CCC[C@H]2C(=O)N[C@H](C)C(N)=O)CNC(=O)[C@@H](Cc2ccc(Cl)cc2)NC1=O
Activity [17]: inactive

Ki [15]: 320 pM
SMILES: CC(=O)N[C@@H]1CC(=O)NCCC(=O)NCC[C@H](C(=O)N[C@@H](CO)C(=O)N[C@@H](Cc2ccc(O)cc2)C(=O)N[C@H](Cc2ccc3ccccc3c2)C(=O)N[C@@H](CC(C)C)C(=O)N[C@@H](CCCN=C(N)N)C(=O)N2CCC[C@H]2C(=O)N[C@H](C)C(N)=O)NC(=O)[C@@H](Cc2ccc(Cl)cc2)NC1=O
